Experimental data as given in ChEMBL document CHEMBL1139934, “Synthesis and biological activity of imidazopyridine anticoccidial agents: part I” (Eur J Med Chem, 2007).

Tests used:
Eimeria tenella [1] = assay: Anticococcidal activity against Eimeria tenella in Chick assessed as reduction in oocyte at 25 ppm relative to control; format: functional; parameters: scale not given: the % may be the effect or the level left
Procedure, shortened: (§1)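 Expanded Mini-Assay Coccidiosis (ExMAC) in chickens infected with E. tenella, E. acervulina, E. mitis and E. maxima. Compound given in the feed at the stated ppm. Efficacy for each species is scored 0 to 4 from the percent oocyst reduction relative to an untreated control. Where a compound was tested more than once, all values are reported.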

[2] = biological target: cGMP-dependent protein kinase (Eimeria tenella, UniProt Q8MMZ8); assay: Inhibition of Eimeria tenella cGMP-dependent protein kinase by Ten_K assay
Sequence of cGMP-dependent protein kinase (Q8MMZ8 whole entry): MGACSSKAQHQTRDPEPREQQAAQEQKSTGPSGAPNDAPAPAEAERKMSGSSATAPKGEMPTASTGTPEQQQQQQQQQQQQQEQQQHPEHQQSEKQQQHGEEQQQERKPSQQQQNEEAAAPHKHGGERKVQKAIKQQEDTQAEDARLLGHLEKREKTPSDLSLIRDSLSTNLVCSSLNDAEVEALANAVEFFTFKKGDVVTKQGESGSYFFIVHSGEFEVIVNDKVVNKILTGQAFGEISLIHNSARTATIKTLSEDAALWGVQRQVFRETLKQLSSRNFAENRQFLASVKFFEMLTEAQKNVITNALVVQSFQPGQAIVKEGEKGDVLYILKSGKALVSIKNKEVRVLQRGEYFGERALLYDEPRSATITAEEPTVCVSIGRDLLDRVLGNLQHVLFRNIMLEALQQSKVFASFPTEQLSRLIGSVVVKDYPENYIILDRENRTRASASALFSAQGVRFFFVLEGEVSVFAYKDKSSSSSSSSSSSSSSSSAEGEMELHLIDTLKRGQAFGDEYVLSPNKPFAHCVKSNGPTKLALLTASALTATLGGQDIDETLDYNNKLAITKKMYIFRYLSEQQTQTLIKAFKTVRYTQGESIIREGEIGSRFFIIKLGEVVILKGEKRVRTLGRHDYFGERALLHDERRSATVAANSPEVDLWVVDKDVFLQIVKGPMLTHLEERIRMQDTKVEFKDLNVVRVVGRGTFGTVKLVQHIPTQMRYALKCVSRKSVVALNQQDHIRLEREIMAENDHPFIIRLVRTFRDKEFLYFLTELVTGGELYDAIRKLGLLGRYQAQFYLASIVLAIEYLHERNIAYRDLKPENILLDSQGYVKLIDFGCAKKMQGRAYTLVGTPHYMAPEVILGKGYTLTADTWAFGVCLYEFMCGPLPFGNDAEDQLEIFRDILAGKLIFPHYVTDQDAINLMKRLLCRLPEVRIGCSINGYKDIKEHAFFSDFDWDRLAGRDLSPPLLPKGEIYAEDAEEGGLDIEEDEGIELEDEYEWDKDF
Procedure, shortened: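 Ten_K (Tenella Kinase) assay measuring inhibition of E. tenella PKG enzyme activity. Result expressed as the concentration giving 50% inhibition (IC50, nM). Where a compound was tested more than once, all values are reported.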

Eimeria tenella [3] = assay: Anticococcidal activity against Eimeria tenella in Chick assessed as reduction in oocyte at 12.5 ppm relative to control; format: functional; parameters: scale not given: the % may be the effect or the level left; procedure, shortened: as §1
Eimeria tenella [4] = assay: Anticococcidal activity against Eimeria tenella in Chick assessed as reduction in oocyte at 6.25 ppm relative to control; format: functional; parameters: scale not given: the % may be the effect or the level left; procedure, shortened: as §1
Eimeria acervulina [5] = assay: Anticococcidal activity against Eimeria acervulina in Chick assessed as reduction in oocyte at 25 ppm relative to control; format: functional; parameters: scale not given: the % may be the effect or the level left; procedure, shortened: as §1
Eimeria acervulina [6] = assay: Anticococcidal activity against Eimeria acervulina in Chick assessed as reduction in oocyte at 12.5 ppm relative to control; format: functional; parameters: scale not given: the % may be the effect or the level left; procedure, shortened: as §1
Eimeria acervulina [7] = assay: Anticococcidal activity against Eimeria acervulina in Chick assessed as reduction in oocyte at 6.25 ppm relative to control; format: functional; parameters: scale not given: the % may be the effect or the level left; procedure, shortened: as §1
Eimeria mitis [8] = assay: Anticococcidal activity against Eimeria mitis in Chick assessed as reduction in oocyte at 25 ppm relative to control; format: functional; parameters: scale not given: the % may be the effect or the level left; procedure, shortened: as §1
Eimeria maxima [9] = assay: Anticococcidal activity against Eimeria maxima in Chick assessed as reduction in oocyte at 25 ppm relative to control; format: functional; parameters: scale not given: the % may be the effect or the level left; procedure, shortened: as §1
Eimeria maxima [10] = assay: Anticococcidal activity against Eimeria maxima in Chick assessed as reduction in oocyte at 12.5 ppm relative to control; format: functional; parameters: scale not given: the % may be the effect or the level left; procedure, shortened: as §1
Eimeria maxima [11] = assay: Anticococcidal activity against Eimeria maxima in Chick assessed as reduction in oocyte at 6.25 ppm relative to control; format: functional; parameters: scale not given: the % may be the effect or the level left; procedure, shortened: as §1
Eimeria mitis [12] = assay: Anticococcidal activity against Eimeria mitis in Chick assessed as reduction in oocyte at 12.5 ppm relative to control; format: functional; parameters: scale not given: the % may be the effect or the level left; procedure, shortened: as §1
Eimeria mitis [13] = assay: Anticococcidal activity against Eimeria mitis in Chick assessed as reduction in oocyte at 6.25 ppm relative to control; format: functional; parameters: scale not given: the % may be the effect or the level left; procedure, shortened: as §1
[14] = biological target: cGMP-dependent protein kinase (Eimeria tenella) (UniProt Q8MMZ8); assay: Inhibition of Eimeria tenella cGMP-dependent protein kinase at 100 nM by Ten_K assay
Sequence of cGMP-dependent protein kinase (Eimeria tenella) (Q8MMZ8 2-1003 limits assumed): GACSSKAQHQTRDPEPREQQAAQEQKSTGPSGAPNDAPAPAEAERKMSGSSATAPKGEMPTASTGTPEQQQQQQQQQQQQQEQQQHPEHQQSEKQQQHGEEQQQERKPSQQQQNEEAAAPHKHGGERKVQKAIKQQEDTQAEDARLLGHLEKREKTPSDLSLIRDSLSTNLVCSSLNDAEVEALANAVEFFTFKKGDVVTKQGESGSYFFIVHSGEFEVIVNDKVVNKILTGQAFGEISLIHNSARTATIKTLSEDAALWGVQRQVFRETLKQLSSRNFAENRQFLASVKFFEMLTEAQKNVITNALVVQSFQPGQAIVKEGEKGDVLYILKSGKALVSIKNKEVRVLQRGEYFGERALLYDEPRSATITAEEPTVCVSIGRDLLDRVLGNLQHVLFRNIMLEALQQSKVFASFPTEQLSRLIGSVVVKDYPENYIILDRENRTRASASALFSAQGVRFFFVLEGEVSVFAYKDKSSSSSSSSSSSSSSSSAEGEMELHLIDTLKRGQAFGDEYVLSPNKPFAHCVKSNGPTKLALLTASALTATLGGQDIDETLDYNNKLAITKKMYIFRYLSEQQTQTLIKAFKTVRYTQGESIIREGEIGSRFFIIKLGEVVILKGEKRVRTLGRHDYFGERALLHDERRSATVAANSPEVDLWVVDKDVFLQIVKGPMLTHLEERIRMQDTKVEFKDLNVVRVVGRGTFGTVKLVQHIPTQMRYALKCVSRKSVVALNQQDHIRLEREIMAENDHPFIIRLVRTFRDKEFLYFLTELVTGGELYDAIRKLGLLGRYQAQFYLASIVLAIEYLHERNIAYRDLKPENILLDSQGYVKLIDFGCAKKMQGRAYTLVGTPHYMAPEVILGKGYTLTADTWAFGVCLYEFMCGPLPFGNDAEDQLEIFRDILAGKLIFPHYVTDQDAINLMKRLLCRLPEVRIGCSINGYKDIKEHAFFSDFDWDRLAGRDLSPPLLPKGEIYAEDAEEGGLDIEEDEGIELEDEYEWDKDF

Eimeria tenella [15] = assay: Anticococcidal activity against Eimeria tenella in Chick assessed as reduction in oocyte at 1.25 ppm relative to control; format: functional; parameters: scale not given: the % may be the effect or the level left; procedure, shortened: as §1
Eimeria acervulina [16] = assay: Anticococcidal activity against Eimeria acervulina in Chick assessed as reduction in oocyte at 1.25 ppm relative to control; format: functional; parameters: scale not given: the % may be the effect or the level left; procedure, shortened: as §1
Eimeria mitis [17] = assay: Anticococcidal activity against Eimeria mitis in Chick assessed as reduction in oocyte at 1.25 ppm relative to control; format: functional; parameters: scale not given: the % may be the effect or the level left; procedure, shortened: as §1
Eimeria maxima [18] = assay: Anticococcidal activity against Eimeria maxima in Chick assessed as reduction in oocyte at 1.25 ppm relative to control; format: functional; parameters: scale not given: the % may be the effect or the level left; procedure, shortened: as §1
Eimeria maxima [19] = assay: Anticococcidal activity against Eimeria maxima in Chick assessed as reduction in oocyte at 3.13 ppm relative to control; format: functional; parameters: scale not given: the % may be the effect or the level left; procedure, shortened: as §1
Eimeria tenella [20] = assay: Anticococcidal activity against Eimeria tenella in Chick assessed as reduction in oocyte at 3.13 ppm relative to control; format: functional; parameters: scale not given: the % may be the effect or the level left; procedure, shortened: as §1
Eimeria acervulina [21] = assay: Anticococcidal activity against Eimeria acervulina in Chick assessed as reduction in oocyte at 3.13 ppm relative to control; format: functional; parameters: scale not given: the % may be the effect or the level left; procedure, shortened: as §1
Eimeria mitis [22] = assay: Anticococcidal activity against Eimeria mitis in Chick assessed as reduction in oocyte at 3.13 ppm relative to control; format: functional; parameters: scale not given: the % may be the effect or the level left; procedure, shortened: as §1
Eimeria tenella [23] = assay: Anticococcidal activity against Eimeria tenella in Chick assessed as reduction in oocyte at 50 ppm relative to control; format: functional; parameters: scale not given: the % may be the effect or the level left; procedure, shortened: as §1
Eimeria acervulina [24] = assay: Anticococcidal activity against Eimeria acervulina in Chick assessed as reduction in oocyte at 50 ppm relative to control; format: functional; parameters: scale not given: the % may be the effect or the level left; procedure, shortened: as §1
Eimeria maxima [25] = assay: Anticococcidal activity against Eimeria maxima in Chick assessed as reduction in oocyte at 50 ppm relative to control; format: functional; parameters: scale not given: the % may be the effect or the level left; procedure, shortened: as §1
Eimeria mitis [26] = assay: Anticococcidal activity against Eimeria mitis in Chick assessed as reduction in oocyte at 50 ppm relative to control; format: functional; parameters: scale not given: the % may be the effect or the level left; procedure, shortened: as §1

Compound | Activity (Eimeria tenella [1]) [%] | IC50 [2] [nM] | Activity (Eimeria tenella [3]) [%] | Activity (Eimeria tenella [4]) [%] | Activity (Eimeria acervulina [5]) [%] | Activity (Eimeria acervulina [6]) [%] | Activity (Eimeria acervulina [7]) [%] | Activity (Eimeria mitis [8]) [%] | Activity (Eimeria maxima [9]) [%] | Activity (Eimeria maxima [10]) [%] | Activity (Eimeria maxima [11]) [%] | Activity (Eimeria mitis [12]) [%] | Activity (Eimeria mitis [13]) [%] | further results
CN(C)Cc1ccn2c(-c3ccnc(NC4CCCCC4)n3)c(-c3ccc(F)cc3)nc2c1 | 80 | 0.12 | 80 | 80 | 50 | <50 | <50 | 80 | 80 | 80 | 80 | 50 | <50 | 
CN(C)Cc1ccn2c(-c3ccnc(NCCO)n3)c(-c3ccc(F)cc3)nc2c1 | 80 | 0.3 | 50 | <50 | 80 | <50 | <50 | 80 | 80 | 80 | 50 | <50 | <50 | 
CN(C)Cc1ccn2c(-c3ccnc(NC4CC4)n3)c(-c3ccc(F)cc3)nc2c1 | 80 | 0.08 | 80 | <50 | 80 | 80 | 80 | 80 | 80 | 80 | 80 | 50 | <50 | 
CN(C)Cc1ccn2c(-c3ccnc(NCc4c(F)cccc4F)n3)c(-c3ccc(F)cc3)nc2c1 | 50 | 0.06 | <50 | <50 | <50 | <50 | <50 | 80 | 80 | 80 | 50 | <50 | <50 | 
CN(C)Cc1ccn2c(-c3ccnc(NC(=O)C4CCC4)n3)c(-c3ccc(F)cc3)nc2c1 | 80 | 0.27 | 80 | 80 | 80 | <50 | <50 | 80 | 80 | 80 | <50 | 80 | <50 | 
CN(C)Cc1ccn2c(-c3ccnc(NS(=O)(=O)Cc4ccccc4)n3)c(-c3ccc(F)cc3)nc2c1 | <50 |  |  |  | <50 |  |  | <50 | <50 |  |  |  |  | inhibition [14]: 40%
CN(C)Cc1ccn2c(-c3nc(N)ncc3F)c(-c3ccc(F)cc3)nc2c1 | 80 | 0.23 |  | 80 | 100 |  | 50 | 50 | 100 |  | <50 |  | <50 | Activity (Eimeria tenella [15]): 80%; Activity (Eimeria acervulina [16]): 100%; Activity (Eimeria mitis [17]): <50%; Activity (Eimeria maxima [18]): <50%
Cc1cnc(N)nc1-c1c(-c2ccc(F)cc2)nc2cc(CN(C)C)ccn12 | 80 | 0.23 | 80 | <50 | 80 | <50 | <50 | 80 | 80 | 80 | 80 | 80 | <50 | 
CN(C)Cc1ccn2c(-c3ccnc(N)n3)c(-c3c(F)cc(F)cc3F)nc2c1 | 80 | 0.52 | 80 | <50 | 80 | 80 | 50 | <50 | 100 | 80 | 50 | <50 | 50 | Activity (Eimeria maxima [19]): 80%; Activity (Eimeria tenella [20]): 50%; Activity (Eimeria acervulina [21]): <50%; Activity (Eimeria mitis [22]): 50%
CN(C)Cc1ccn2c(-c3ccnc(NCc4cccc(F)c4)n3)c(-c3ccc(F)cc3)nc2c1 | 50 | 0.09 | <50 | <50 | 80 | 50 | <50 | 50 | 80 | 80 | <50 | <50 | <50 | 
CN(C)Cc1ccn2c(-c3ccnc(NC4CCC4)n3)c(-c3ccc(F)cc3)nc2c1 | 80 | 0.22 | 80 | 80 | 80 | 80 | <50 | 80 | 80 | 80 | 50 | 50 | <50 | 
COCCNc1nccc(-c2c(-c3ccc(F)cc3)nc3cc(CN(C)C)ccn23)n1 | 80 | 0.25 | 80 | <50 | 80 | 80 | <50 | <50 | 80 | 80 | 50 | <50 | <50 | 
CN(C)Cc1ccn2c(-c3ccnc(NC(=O)C4CC4)n3)c(-c3ccc(F)cc3)nc2c1 | 80 | 0.42 | 80 | 50 | 80 | 80 | 80 | 80 | 50 | 80 | <50 | 80 | <50 | 
CN(C)Cc1ccn2c(-c3ccnc(N)n3)c(-c3ccc(F)cc3)nc2c1 | 80 | 0.23 | 80 | <50 | 80 | <50 | <50 | 80 | 80 | 80 | 80 | 80 | <50 | 
CN(C)Cc1ccn2c(-c3ccnc(NCCCO)n3)c(-c3ccc(F)cc3)nc2c1 |  | 0.33 | 80 | 80 |  | 80 | <50 |  |  | 80 | 80 | 80 | <50 | 
CCCCNc1nccc(-c2c(-c3ccc(F)cc3)nc3cc(CN(C)C)ccn23)n1 |  | 2.14 |  |  |  |  |  |  |  |  |  |  |  | Activity (Eimeria tenella [23]): <50%; Activity (Eimeria acervulina [24]): <50%; Activity (Eimeria maxima [25]): <50%; Activity (Eimeria mitis [26]): <50%
CN(C)Cc1ccn2c(-c3ccnc(NCC4CC4)n3)c(-c3ccc(F)cc3)nc2c1 | 80 | 0.064 | 80 | <50 | 80 | 80 | 80 | 80 | 80 | 80 | 80 | 80 | <50 | 
CN(C)Cc1ccn2c(-c3ccnc(NC=O)n3)c(-c3ccc(F)cc3)nc2c1 |  | 0.45 | 80 | 80 |  | 80 | 80 |  |  | 80 | 80 | 50 | <50 | 
CN(C)Cc1ccn2c(-c3ccnc(NC4CCCC4)n3)c(-c3ccc(F)cc3)nc2c1 |  | 0.102 | 80 | 80 |  | 80 | 80 |  |  | 80 | <50 | 80 | 50 | 
